Measured values from ChEMBL document CHEMBL2417530, “Coumarin derivatives protect against ischemic brain injury in rats” (Eur J Med Chem, 2013).
Activity calls are given as the source filed them. The calls are words filed in the database; no cut-off is given here.

Columns and labels:
Rattus norvegicus [1] = assay: In vivo neuroprotective activity in Sprague-Dawley rat transient middle cerebral artery occlusion model assessed as reduction of brain-water content at 1.5 to 6 mg/kg, iv measured 24 hrs post reperfusion; format: functional, organism-based
Summary of the method: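 Male SD rats (7 weeks, 260-280 g) had 60 min transient right MCA occlusion with a nylon filament, then reperfusion. Saline or drug (1.5, 3.0, 6.0 mg/kg) was injected iv at reperfusion. Animals without neurological deficit were replaced. At 24 h brains were oven-dried at 110 °C for 24 h, and water content was taken as (wet−dry)/wet; n = 12.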

Rattus norvegicus [2] = assay: In vivo neuroprotective activity in iv dosed Sprague-Dawley rat transient middle cerebral artery occlusion model assessed as suppression of neuronal loss in hippocampus measured 24 hrs post reperfusion by nissl staining assay; format: functional, organism-based
Summary of the method: (§1)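 After 60 min transient MCAO with iv treatment at reperfusion, rats were perfused at 24 h with PBS, then 4% buffered paraformaldehyde. Brains were paraffin-embedded and coronal sections stained with 0.5% cresyl fast violet (Nissl). Cortex and hippocampus were examined at 200×.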

Rattus norvegicus [3] = assay: In vivo neuroprotective activity in iv dosed Sprague-Dawley rat transient middle cerebral artery occlusion model assessed as reduction of infarct size measured 24 hrs post reperfusion by TTC staining assay; format: functional, organism-based
Summary of the method: (§2)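 Male Sprague-Dawley rats, 7 weeks, 260–280 g, under 10% chloral hydrate ip. Right MCA occluded 60 min by tip-burned 4-0 nylon thread via common carotid, then reperfused. Saline or drug given iv at reperfusion, ethanol as cosolvent. Killed 24 h later; six 2 mm slices in 1% TTC in PBS, 37 °C, 30 min. Infarct area traced as % of total area; n = 12.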

Cortex [4] = assay: Clearance in Sprague-Dawley rat cortex at 2 x 10^-5 mol/kg, iv by LC-MS analysis; format: ADME, organism-based; conditions: in vivo
Summary of the method: (§3)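 Male Sprague-Dawley rats (260-280 g, n = 4) given a single iv dose of 6 mg/kg. Blood was taken from the jugular vein into heparin tubes under ether, and plasma was spun out and stored at -70 °C. After saline perfusion, cortex was homogenized in 2 volumes of water. Samples were precipitated with acetonitrile with internal standard added and quantified by LC-MS against a weighted linear calibration.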

Rattus norvegicus [5] = assay: In vivo neuroprotective activity in iv dosed Sprague-Dawley rat transient middle cerebral artery occlusion model assessed as suppression of neuronal loss in cerebral cortex measured 24 hrs post reperfusion by nissl staining assay; format: functional, organism-based; summary of the method: as §1
Rattus norvegicus [6] = assay: Anti-ischemia activity in Sprague-Dawley rat transient middle cerebral artery occlusion model assessed as inhibition of cleaved caspase-3 protein expression in hippocampus at 1.5 to 6 mg/kg, iv measured 24 hrs post reperfusion by Western blot analysis relative to vehicle-treated control; format: functional, organism-based
Summary of the method: (§4)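 Rats underwent 60 min intraluminal right MCA occlusion under chloral hydrate, then reperfusion, with iv saline or drug (1.5, 3.0, 6.0 mg/kg) at reperfusion. At 24 h they were saline-perfused and cortex and hippocampus lysed in RIPA buffer. Protein was BCA-normalized, run on SDS-PAGE and blotted for Bcl-2, Bax, cleaved caspase-3 and β-actin with ECL detection; n = 4.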

Cortex [7] = assay: Drug uptake in Sprague-Dawley rat cortex at 2 x 10^-5 mol/kg, iv measured at 60 mins by LC-MS analysis; format: ADME, organism-based; conditions: in vivo, 1 h; summary of the method: as §3
[8] = Tmax in Sprague-Dawley rat plasma at 2 x 10^-5 mol/kg, iv by LC-MS analysis; format: ADME, organism-based; conditions: 2e-05 mol/kg; summary of the method: as §3
[9] = Volume of distribution in Sprague-Dawley rat cortex at 2 x 10^-5 mol/kg, iv by LC-MS analysis; format: ADME, organism-based; conditions: 2e-05 mol/kg; summary of the method: as §3
[10] = Cmax in Sprague-Dawley rat cortex at 2 x 10^-5 mol/kg, iv measured at 2 mins by LC-MS analysis; format: ADME, organism-based; conditions: 2e-05 mol/kg; summary of the method: as §3
[11] = Tmax in Sprague-Dawley rat cortex at 2 x 10^-5 mol/kg, iv by LC-MS analysis; format: ADME, organism-based; conditions: 2e-05 mol/kg; summary of the method: as §3
PC-12 = assay: Neuroprotective activity in rat PC12 cells assessed as attenuation of oxygen-glucose deprivation-induced cellular damage at 10 uM by MTT assay relative to control; format: functional
Summary of the method: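 PC12 cells were seeded at 5×10^3/well for 24 h. OGD insult was low-glucose medium plus 5 mM sodium dithionite for 24 h, given together with 10 µM compound. MTT (5 mg/mL) was added for 4 h and absorbance read at 570 nm. Viability was expressed as % of full-medium control; n = 3.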

[12] = AUC in Sprague-Dawley rat plasma at 2 x 10^-5 mol/kg, iv by LC-MS analysis; format: ADME, organism-based; conditions: 2e-05 mol/kg; summary of the method: as §3
Rattus norvegicus [13] = assay: Anti-ischemia activity in Sprague-Dawley rat transient middle cerebral artery occlusion model assessed as inhibition of Bax protein expression in hippocampus at 1.5 to 6 mg/kg, iv measured 24 hrs post reperfusion by Western blot analysis relative to vehicle-treated control; format: functional, organism-based; summary of the method: as §4
[14] = Clearance in Sprague-Dawley rat plasma at 2 x 10^-5 mol/kg, iv by LC-MS analysis; format: ADME, organism-based; conditions: 2e-05 mol/kg; summary of the method: as §3
[15] = Cmax in Sprague-Dawley rat plasma at 2 x 10^-5 mol/kg, iv measured at 2 mins by LC-MS analysis; format: ADME, organism-based; conditions: 2e-05 mol/kg; summary of the method: as §3
Rattus norvegicus [16] = assay: In vivo neuroprotective activity in Sprague-Dawley rat transient middle cerebral artery occlusion model assessed as reduction of infarct size at 6 mg/kg, iv measured 24 hrs post reperfusion by TTC staining assay relative to vehicle-treated control; format: functional; parameters: scale not given: the % may be the effect or the level left; summary of the method: as §2
Rattus norvegicus [17] = assay: Anti-ischemia activity in Sprague-Dawley rat transient middle cerebral artery occlusion model assessed as inhibition of Bax protein expression in cerebral cortex at 1.5 to 6 mg/kg, iv measured 24 hrs post reperfusion by Western blot analysis relative to vehicle-treated control; format: functional, organism-based; summary of the method: as §4
Rattus norvegicus [18] = assay: In vivo neuroprotective activity in Sprague-Dawley rat transient middle cerebral artery occlusion model assessed as suppression of neuronal loss in cerebral cortex at 1.5 to 6 mg/kg, iv measured 24 hrs post reperfusion by TUNEL assay; format: functional, organism-based
Summary of the method: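 Transient MCAO in rats (60 min occlusion), with iv treatment at 1.5, 3.0 or 6.0 mg/kg at reperfusion. At 24 h brains were perfusion-fixed in 4% paraformaldehyde and paraffin-embedded. Hippocampal or cortical sections were proteinase K-treated (20 µg/mL, 15 min, RT), given TdT reaction (37 °C, 1 h) and anti-digoxigenin-AP detection, and TUNEL-positive cells were examined at 200×.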

[19] = AUC in Sprague-Dawley rat cortex at 2 x 10^-5 mol/kg, iv by LC-MS analysis; format: ADME, organism-based; conditions: 2e-05 mol/kg; summary of the method: as §3
[20] = Terminal half life in Sprague-Dawley rat plasma at 2 x 10^-5 mol/kg, iv by LC-MS analysis; format: ADME, organism-based; conditions: 2e-05 mol/kg, read-out: beta t1/2; summary of the method: as §3
[21] = Volume of distribution in Sprague-Dawley rat plasma at 2 x 10^-5 mol/kg, iv by LC-MS analysis; format: ADME, organism-based; conditions: 2e-05 mol/kg; summary of the method: as §3
Rattus norvegicus [22] = assay: In vivo neuroprotective activity in Sprague-Dawley rat transient middle cerebral artery occlusion model assessed as reduction of infarct size at 3 mg/kg, iv measured 24 hrs post reperfusion by TTC staining assay relative to vehicle-treated control; format: functional; parameters: scale not given: the % may be the effect or the level left; summary of the method: as §2
[23] = Terminal half life in Sprague-Dawley rat cortex at 2 x 10^-5 mol/kg, iv by LC-MS analysis; format: ADME, organism-based; conditions: 2e-05 mol/kg, read-out: beta t1/2; summary of the method: as §3

COc1cc(O)cc2oc(=O)c(N3CCN(C)CC3)c(C)c12
Activity (Rattus norvegicus [1]): Active | Activity (Rattus norvegicus [2]): Dose-dependent effect | Activity (Rattus norvegicus [3]): Dose-dependent effect | CL (Cortex [4]): 0.558 L/min | Activity (Rattus norvegicus [5]): Dose-dependent effect | inhibition (Rattus norvegicus [6]): Active | Drug uptake (Cortex [7]): Not Active | Tmax [8]: 2 min | Vd [9]: 12.3 L | Cmax [10]: 122 ng/mL | Tmax [11]: 2 min | Activity (PC-12): 66% | AUC [12]: 2870 ng·h/mL | inhibition (Rattus norvegicus [13]): Active | clearance [14]: 9 mL/min | Cmax [15]: 13300 ng/mL | Activity (Rattus norvegicus [16]): 18.89% | inhibition (Rattus norvegicus [17]): Active | Activity (Rattus norvegicus [18]): Active | AUC [19]: 42.4 ng·h/mL | half-life [20]: 6.51 min | Vd [21]: 0.084 L | Activity (Rattus norvegicus [22]): 20.36% | half-life [23]: 15.5 min
